Results: ChEMBL document CHEMBL4330167, “Chloraserrtone A, a Sesquiterpenoid Dimer from Chloranthus serratus” (J Nat Prod, 2019)

How the values were obtained:
[1] = Cytotoxicity against mouse RAW264.7 cells assessed as cellular metabolic activity at 50 uM after 48 hrs by MTT assay relative to control; assay type: ADME, cell-based; settings: read-out: Activity
How it was run: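 RAW264.7 cells at 5 × 10^4 cells/mL exposed to 50 μM test agent (DMSO solution) for 48 h. MTT then added at 5 mg/mL in sterile PBS for 4 h; formazan dissolved in DMSO and absorbance read at 490 nm. Triplicate treatments.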

RAW264.7 = test: Anti-inflammatory activity in mouse RAW264.7 cells assessed as inhibition of LPS-induced NO production preincubated for 30 mins followed by LPS stimulation and measured after 24 hrs by Griess reagent based colorimetric method; assay type: functional, cell-based
How it was run: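 RAW264.7 murine macrophages in DMEM with 10% supplement, 37 °C, 5% CO2, grown 24 h before treatment. Test agents at several concentrations added 30 min before 1 μg/mL LPS (or no LPS). After 24 h, supernatant mixed with Griess reagents I and II; absorbance at 560 nm. IC50 derived only where cell activity at 50 μM stayed ≥50%. L-NIL as positive control.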

| Compound | viability at 48 h, 50 µM [1] | IC50 (RAW264.7) |
| --- | --- | --- |
| CC(=N)NCCCC[C@H](N)C(=O)O [L-NIL] | 93.3% | 7 µM |
| C/C=C(\C)C(=O)OC[C@]1(O)[C@H]2C[C@H]2[C@]2(C)[C@@H]3C[C@@]4(O)C5=C(C6=C(C)C(=O)O[C@]6(O)[C@H](O)[C@@]5(C)[C@@H]5C[C@@H]54)[C@@]34OC(=O)C(COC(C)=O)=C4C[C@@H]12 [SARCANDROLIDE D] | < 50% |  |
| CO[C@@]12OC(=O)C(C)=C1C1=C3[C@](C)([C@@H]4C[C@@H]4[C@@]3(O)C[C@@H]3[C@]14OC(=O)C1=C4C[C@H]4[C@](O)(COC(=O)/C(C)=C/COC(=O)CCC(=O)OC1)[C@H]1C[C@H]1[C@]34C)[C@H]2O | < 50% |  |
| COC(=O)/C(C)=C1\C(=O)[C@H](O)[C@]2(C)C3=C(C[C@@H]4[C@]5(OC(=O)C(CO)=C5C[C@H]5[C@H](COC(C)=O)[C@H]6C[C@H]6[C@]45C)[C@H]31)[C@H]1C[C@H]12 | 97% | 3.7 µM |
| COC(=O)/C(C)=C1\C(=O)[C@H](O)[C@]2(C)C3=C(C[C@@H]4[C@]5(OC(=O)C6=C5C[C@H]5[C@](O)(COC(=O)/C(C)=C/COC(=O)CCC(=O)OC6)[C@H]6C[C@H]6[C@]45C)[C@H]31)[C@H]1C[C@H]12 [SHIZUKAOL B] | 55.4% | > 50 µM |
| CC1=C2C3=C4[C@](C)([C@@H]5C[C@@H]5[C@@]4(O)C[C@@H]4[C@]35OC(=O)C3=C5C[C@H]5[C@](O)(COC(=O)/C=C(\C)COC(=O)CCC(=O)OC3)[C@H]3C[C@H]3[C@]45C)[C@@H](O)[C@@]2(O)OC1=O | < 50% |  |
| COC(=O)/C(C)=C1\C(=O)[C@H](O)[C@]2(C)C3=C(C[C@@H]4[C@]5(OC(=O)C6=C5C[C@H]5[C@](O)(COC(=O)/C=C(\C)COC(=O)CCC(=O)OC6)[C@H]6C[C@H]6[C@]45C)[C@H]31)[C@H]1C[C@H]12 [SHIZUKAOL F] | 53.1% | > 50 µM |
| COC(=O)/C(C)=C1/C(=O)[C@H](O)[C@]2(C)C3=C(C[C@@H]4[C@]5(OC(=O)C6=C5C[C@H]5[C@](O)(COC(=O)/C(C)=C/COC(=O)CCC(=O)OC6)[C@H]6C[C@H]6[C@]45C)[C@H]31)[C@H]1C[C@H]12 | 66.5% | 25.5 µM |
| CC1=C2C3=C4[C@@](C)(C(=O)[C@@]2(O)OC1=O)[C@@H]1C[C@@H]1[C@@]4(O)C[C@@H]1[C@]32OC(=O)C3=C2C[C@H]2[C@](O)(COC(=O)/C(C)=C/COC(=O)CCC(=O)OC3)[C@H]3C[C@H]3[C@]12C [SPICACHLORANTIN B] | < 50% |  |
| C/C=C(\C)C(=O)OC[C@]1(O)[C@H]2C[C@H]2[C@]2(C)[C@@H]3CC4=C5[C@H](/C(=C(/C)C(=O)OC)C(=O)[C@H](O)[C@@]5(C)[C@@H]5C[C@H]45)[C@@]34OC(=O)C(COC(C)=O)=C4C[C@@H]12 | < 50% |  |
| COC(=O)CCC(=O)OCC1=C2C[C@H]3[C@](O)(COC(=O)/C=C(\C)CO)[C@H]4C[C@H]4[C@]3(C)[C@@H]3CC4=C5[C@H](/C(=C(\C)C(=O)OC)C(=O)[C@H](O)[C@@]5(C)[C@@H]5C[C@H]45)[C@]23OC1=O | 71.5% | 23.1 µM |
| COC(=O)/C(C)=C1\C(=O)[C@H](O)[C@@]2(C)[C@@H]3C[C@@H]3[C@@]34CCC5=C6C3=C(C(=O)[C@H](O)[C@@]6(C)[C@@H]3C[C@H]53)[C@](C)(C(=O)OC)[C@@H]1[C@@]24O | < 50% |  |
